What was measured:
[1] = Inhibition of acid-induced fibrillogenesis of human Transthyretin Y78F mutant expressed in Escherichia coli BL21 (DE3) cells assessed as inhibition of fibril formation incubated for 30 mins by kinetic turbidimetric assay
Summary of the method: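 TTR-Y78F in 20 mM K phosphate, 100 mM KCl, 1 mM EDTA, pH 7.6, preincubated with inhibitor 0–40 μM (final 5% DMSO) 30 min at 37 °C with shaking. Acidified with 400 mM KAcO/100 mM KCl/1 mM EDTA pH 4.2 to final 0.4 mg/mL TTR. A340 read at 1-min intervals for 1.5 h at 37 °C. Initial rates fitted to v0 = A + B·e^(−C[I]) to give IC50.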

Homo sapiens = species: Homo sapiens; test: Inhibition of acid-induced fibrillogenesis of human Transthyretin Y78F mutant expressed in Escherichia coli BL21 (DE3) cells assessed as reduction in fibril formation at 40 uM incubated for 30 mins by kinetic turbidimetric assay relative to control
Summary of the method: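 TTR-Y78F (final 0.4 mg/mL) preincubated 30 min at 37 °C with ligand up to 40 μM in 5% DMSO at pH 7.6. Aggregation triggered by pH 4.2 acetate buffer, then A340 followed for 1.5 h at 37 °C. From the exponential fit of initial rate versus concentration, RA% is the reduction in initial rate at high inhibitor concentration relative to no inhibitor.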

Structure (SMILES)	IC50 [1]	inhibition (Homo sapiens)
O=C(O)c1cc(-c2ccc(F)cc2C(F)(F)F)ccc1O	23.1 µM	60.4%
O=C(O)c1cc(-c2c(F)cc(F)cc2Cl)cc(I)c1O	4.6 µM	91%
O=C(O)c1cc(-c2c(F)cc(F)cc2Cl)ccc1O	7.2 µM	89.1%
COC(=O)CCNC(=O)c1cc(-c2c(F)cc(F)cc2Cl)cc(I)c1O	3.7 µM	90%
CCOc1cc(F)ccc1-c1ccc(O)c(C(=O)O)c1	6.1 µM	88.8%
COC(=O)[C@@H](C)NC(=O)c1cc(-c2c(F)cc(F)cc2Cl)cc(I)c1O	6 µM	89%
O=C(O)c1cc(-c2ccc(Cl)cc2F)ccc1O	21.7 µM	77.3%
O=C(O)c1cc(-c2ccc(F)cc2C(F)(F)F)cc(I)c1O	7.2 µM	87%
O=C(O)c1cc(-c2c(F)cc(F)cc2Cl)cc(Br)c1O	3.6 µM	89%
COc1cc(F)ccc1-c1ccc(O)c(C(=O)O)c1	6 µM	87.8%
CCOc1cc(F)ccc1-c1cc(I)c(O)c(C(=O)O)c1	5.1 µM	91.1%
O=C(O)c1cc(-c2ccc(Cl)cc2F)cc(I)c1O	3.9 µM	88.5%
COc1cc(F)ccc1-c1cc(I)c(O)c(C(=O)O)c1	5.3 µM	90.3%
COc1cc(F)ccc1-c1cc(Br)c(O)c(C(=O)O)c1	5.2 µM	95.5%
CCOc1cc(F)ccc1-c1cc(Br)c(O)c(C(=O)O)c1	4.3 µM	89.9%
O=C(O)c1cc(-c2ccc(F)cc2F)cc(I)c1O	4.2 µM	94%
